{"source": "ChEMBL document CHEMBL5653630", "about": "“Activation of the p53-MDM4 regulatory axis defines the anti-tumour response to PRMT5 inhibition through its role in regulating cellular splicing” (Sci Rep, 2018)", "key": {"Z-138 [1]": {"system": "Z-138", "test": "Antitumor activity against human Z138 cells xenografted in mouse at 25 to 50 mg/kg, po BID measured at 14 to 21 days", "type": "functional, organism-based", "conditions": "dose lower […], dose upper 50.0 mg/kg, time 14-21 day"}, "Z-138 [2]": {"system": "Z-138", "test": "Induction of apoptosis in human Z138 cells assessed as early apoptotic cells incubated for 6 days by annexin-V/FITC propidium iodide staining based flow cytometry analysis", "type": "functional, cell-based", "conditions": "dose 200.0 nM, time 6.0 day"}, "JVM-2": {"system": "JVM-2", "test": "Induction of apoptosis in human JVM-2 cells assessed as early apoptotic cells incubated for 6 days by annexin-V/FITC propidium iodide staining based flow cytometry analysis", "type": "functional, cell-based", "conditions": "dose <= 5000.0 nM, time 6.0 day"}, "Z-138 [3]": {"system": "Z-138", "test": "In vivo inhibition of PRMT5 in human Z138 cells xenografted in mouse assessed as increase in CDKN1 expression at 100 mg/kg, po BID measured for 7 days", "type": "functional, organism-based", "conditions": "time 7.0 day"}, "Z-138 [4]": {"system": "Z-138", "test": "In vivo inhibition of PRMT5 in human Z138 cells xenografted in mouse assessed as increase in p21 expression at 100 mg/kg, po BID measured for 7 days", "type": "functional, organism-based", "conditions": "time 7.0 day"}, "[5]": {"molecular_target": "Apoptosis regulator BAX (Homo sapiens) (UniProt Q07812)", "sequence (Q07812 whole entry)": "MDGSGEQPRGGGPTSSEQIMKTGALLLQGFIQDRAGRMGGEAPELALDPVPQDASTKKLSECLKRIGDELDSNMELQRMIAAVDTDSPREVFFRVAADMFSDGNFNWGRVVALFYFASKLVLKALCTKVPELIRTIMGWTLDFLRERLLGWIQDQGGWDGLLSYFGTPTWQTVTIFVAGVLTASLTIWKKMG", "test": "In vivo inhibition of PRMT5 in human Z138 cells xenografted in mouse assessed as increase in BAX expression at 100 mg/kg, po BID measured for 7 days", "type": "functional, organism-based", "conditions": "Z-138, time 7.0 day"}, "KMS-11": {"system": "KMS-11", "test": "Antiproliferative activity against human KMS-11 cells assessed as cell growth inhibition incubated for 6 days by celltiter-glo assay", "type": "functional", "conditions": "KMS-11, 144 h, time 6 day", "in_short": "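Cells seeded in 384-well plates at an optimized density and held 24 h. CellTiter-Glo luminescence read at Day 0 and Day 6. Four-parameter fit. gIC50 = midpoint of the growth window between DMSO and T0. Curves required ≥1.5 population doublings.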"}, "Z-138 [6]": {"system": "Z-138", "test": "Induction of cell cycle arrest in human Z138 cells assessed as increase in 2n cell population measured upto 5000 nM measured for 3 days by propidium iodide staining based flow cytometric analysis", "type": "functional", "conditions": "time 3.0 day"}, "HT-3": {"system": "HT-3", "test": "Antiproliferative activity against human HT-3 cells assessed as cell growth inhibition incubated for 10 days", "type": "functional", "conditions": "HT-3, 240 h, time 10 day", "in_short": "(§1)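 Outsourced panel run in 384-well plates. Cells were grown in RPMI-1640/10% FBS or a special medium at 37°C, 5% CO2. Compound was added 24 h after seeding as a 10-point, 3.16-fold series in 0.1% DMSO. Medium was refreshed and cells re-dosed at 168 h, with a time-zero plate kept. At 240 h cells were fixed, nuclei stained and imaged. gIC50 is growth midway between untreated and time zero, from a 4-parameter fit.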"}, "DMS-273": {"system": "DMS-273", "test": "Antiproliferative activity against human DMS-273 cells assessed as cell growth inhibition incubated for 10 days", "type": "functional", "conditions": "DMS-273, 240 h, time 10 day", "in_short": "as §1"}, "HepG2": {"system": "HepG2", "test": "Antiproliferative activity against human HepG2 cells assessed as cell growth inhibition incubated for 10 days", "type": "functional", "conditions": "HepG2, 240 h, time 10 day", "in_short": "as §1"}, "COLO-829": {"system": "COLO-829", "test": "Antiproliferative activity against human COLO-829 cells assessed as cell growth inhibition incubated for 10 days", "type": "functional", "conditions": "COLO-829, 240 h, time 10 day", "in_short": "(§2)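 Cells kept in RPMI-1640 with 10% FBS, 2 mM L-alanyl-L-glutamine and 1 mM Na pyruvate (or a special medium) at 37°C, 5% CO2. Compound added 24 h after seeding, 10 concentrations in 3.16-fold dilution, 0.1% DMSO final. Medium replaced and cells re-dosed at 168 h; 240 h incubation. Nuclei fixed, dye-stained and imaged. gIC50 = growth midway between untreated and time-zero cell counts, from a 4-parameter fit.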"}, "[7]": {"test": "Antiproliferative activity against human SW579 cells assessed as cell growth inhibition incubated for 10 days", "type": "functional", "conditions": "SW579, 240 h, time 10 day"}, "U-266": {"system": "U-266", "test": "Antiproliferative activity against human U266B1 cells assessed as cell growth inhibition incubated for 10 days", "type": "functional", "conditions": "U-266, 240 h, time 10 day"}, "DU-145": {"system": "DU-145", "test": "Antiproliferative activity against human DU-145 cells assessed as cell growth inhibition incubated for 10 days", "type": "functional", "conditions": "DU-145, 240 h, time 10 day", "in_short": "as §1"}, "HOS": {"system": "HOS", "test": "Antiproliferative activity against human HOS cells assessed as cell growth inhibition incubated for 10 days", "type": "functional", "conditions": "240 h, time 10 day", "in_short": "as §1"}, "[8]": {"test": "Antiproliferative activity against human A7 cells assessed as cell growth inhibition incubated for 10 days", "type": "functional", "conditions": "A7, 240 h, time 10 day", "in_short": "as §2"}, "[9]": {"molecular_target": "Protein arginine N-methyltransferase 5 (Homo sapiens) (UniProt O14744)", "sequence (O14744 whole entry)": "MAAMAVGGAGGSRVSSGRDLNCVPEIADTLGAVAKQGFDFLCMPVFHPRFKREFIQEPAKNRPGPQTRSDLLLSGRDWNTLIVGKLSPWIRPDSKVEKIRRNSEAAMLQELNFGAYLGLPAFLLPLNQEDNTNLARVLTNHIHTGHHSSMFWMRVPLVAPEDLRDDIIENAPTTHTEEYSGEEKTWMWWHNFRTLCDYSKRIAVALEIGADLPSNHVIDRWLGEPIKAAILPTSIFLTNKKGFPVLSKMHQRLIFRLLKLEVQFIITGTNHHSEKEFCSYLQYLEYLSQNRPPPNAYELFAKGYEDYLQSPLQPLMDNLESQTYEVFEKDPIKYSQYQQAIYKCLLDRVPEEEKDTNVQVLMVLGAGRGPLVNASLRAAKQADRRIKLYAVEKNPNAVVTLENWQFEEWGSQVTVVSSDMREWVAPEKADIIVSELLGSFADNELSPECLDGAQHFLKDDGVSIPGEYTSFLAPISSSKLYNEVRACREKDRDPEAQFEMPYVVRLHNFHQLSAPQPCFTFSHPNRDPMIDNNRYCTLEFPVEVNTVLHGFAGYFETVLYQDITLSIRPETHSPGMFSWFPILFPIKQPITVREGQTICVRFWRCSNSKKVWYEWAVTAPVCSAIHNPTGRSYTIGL", "test": "Inhibition of PRMT5 in human Z138 cells assessed as short MDM4 splicing at 200 to 1000 nM incubated for 3 days by RT-PCR analysis", "type": "cell-based", "conditions": "dose 200-1000 nM, time 3.0 day"}, "SK-N-AS": {"system": "SK-N-AS", "test": "Antiproliferative activity against human SK-N-AS cells assessed as cell growth inhibition incubated for 10 days", "type": "functional", "conditions": "240 h, time 10 day"}, "Calu-1": {"system": "Calu-1", "test": "Antiproliferative activity against human Calu-1 cells assessed as cell growth inhibition incubated for 10 days", "type": "functional", "conditions": "Calu-1, 240 h, time 10 day", "in_short": "as §1"}, "A-427": {"system": "A-427", "test": "Antiproliferative activity against human A-427 cells assessed as cell growth inhibition incubated for 10 days", "type": "functional", "conditions": "A-427, 240 h, time 10 day", "in_short": "as §2"}, "[10]": {"test": "Antiproliferative activity against human RKOE6 cells assessed as cell growth inhibition incubated for 10 days", "type": "functional", "conditions": "RKOE6, 240 h, time 10 day"}, "NCI-H460": {"system": "NCI-H460", "test": "Antiproliferative activity against human NCI-H460 cells assessed as cell growth inhibition incubated for 10 days", "type": "functional", "conditions": "NCI-H460, 240 h, time 10 day"}, "[11]": {"test": "Antiproliferative activity against human CML-T1 cells assessed as cell growth inhibition incubated for 10 days", "type": "functional", "conditions": "CML-T1, 240 h, time 10 day", "in_short": "as §2"}, "DBTRG-05MG": {"system": "DBTRG-05MG", "test": "Antiproliferative activity against human DBTRG-05MG cells assessed as cell growth inhibition incubated for 10 days", "type": "functional", "conditions": "240 h, time 10 day", "in_short": "as §1"}, "COR-L23": {"system": "COR-L23", "test": "Antiproliferative activity against human COR-L23 cells assessed as cell growth inhibition incubated for 10 days", "type": "functional", "conditions": "COR-L23, 240 h, time 10 day", "in_short": "as §1"}, "BJAB": {"system": "BJAB", "test": "Antiproliferative activity against human BJAB cells assessed as cell growth inhibition incubated for 6 days by celltiter-glo assay", "type": "functional", "conditions": "144 h, time 6 day"}, "U-2940": {"system": "U-2940", "test": "Antiproliferative activity against human U-2940 cells assessed as reduction in cell viability", "type": "functional, cell-based"}, "HT-1080": {"system": "HT-1080", "test": "Antiproliferative activity against human HT-1080 cells assessed as cell growth inhibition incubated for 10 days", "type": "functional", "conditions": "HT-1080, 240 h, time 10 day", "in_short": "as §1"}, "SK-LMS-1": {"system": "SK-LMS-1", "test": "Antiproliferative activity against human SK-LMS-1 cells assessed as cell growth inhibition incubated for 10 days", "type": "functional", "conditions": "SK-LMS-1, 240 h, time 10 day"}, "OE19": {"system": "OE19", "test": "Antiproliferative activity against human OE19 cells assessed as cell growth inhibition incubated for 10 days", "type": "functional", "conditions": "OE19, 240 h, time 10 day"}, "U-87 MG": {"system": "U-87 MG", "test": "Antiproliferative activity against human U-87 MG cells assessed as cell growth inhibition incubated for 10 days", "type": "functional, U-87MG ATCC", "conditions": "240 h, time 10 day"}, "CAPAN-1": {"system": "CAPAN-1", "test": "Antiproliferative activity against human CAPAN-1 cells assessed as cell growth inhibition incubated for 10 days", "type": "functional", "conditions": "CAPAN-1, 240 h, time 10 day", "in_short": "as §2"}, "HeLa": {"system": "HeLa", "test": "Antiproliferative activity against human HeLa cells assessed as cell growth inhibition incubated for 10 days", "type": "functional", "conditions": "240 h, time 10 day", "in_short": "as §1"}}, "note": "The source made the active and inactive calls. The calls are words filed in the database; no cut-off is given here.", "data": [{"compound": "CC(=O)N1CCC(Nc2cc(C(=O)NC[C@H](O)CN3CCc4ccccc4C3)ncn2)CC1", "note": "[PEMRAMETOSTAT]", "values": [{"measurement": "Activity", "setting": "Z-138 [1]", "result": "inactive"}, {"measurement": "Activity", "setting": "Z-138 [2]", "result": "Dose-Dependent Effect"}, {"measurement": "Activity", "setting": "JVM-2", "result": "Dose-Dependent Effect"}, {"measurement": "inhibition", "setting": "Z-138 [3]", "result": "Active"}, {"measurement": "inhibition", "setting": "Z-138 [4]", "result": "Active"}, {"measurement": "inhibition", "setting": "[5]", "result": "Active"}, {"measurement": "GI50", "setting": "KMS-11", "result": 66, "unit": "nM"}, {"measurement": "Activity", "setting": "Z-138 [6]", "result": "Active"}]}, {"compound": "O=C(NC[C@H](O)CN1CCc2ccccc2C1)c1ccnc(NC2CCC2)c1", "values": [{"measurement": "GI50", "setting": "HT-3", "result": 10, "unit": "µM"}, {"measurement": "GI50", "setting": "DMS-273", "result": 298, "unit": "nM"}, {"measurement": "GI50", "setting": "HepG2", "result": 214, "unit": "nM"}, {"measurement": "GI50", "setting": "COLO-829", "result": 54.4, "unit": "nM"}, {"measurement": "GI50", "setting": "[7]", "result": 83.3, "unit": "nM"}, {"measurement": "GI50", "setting": "U-266", "result": 78.5, "unit": "nM"}, {"measurement": "GI50", "setting": "DU-145", "result": 151, "unit": "nM"}, {"measurement": "GI50", "setting": "HOS", "result": 223, "unit": "nM"}, {"measurement": "GI50", "setting": "[8]", "result": 36.7, "unit": "nM"}, {"measurement": "inhibition", "setting": "[9]", "result": "Active"}, {"measurement": "GI50", "setting": "SK-N-AS", "result": 31.9, "unit": "nM"}, {"measurement": "GI50", "setting": "Calu-1", "result": 3.05, "unit": "µM"}, {"measurement": "GI50", "setting": "A-427", "result": 130, "unit": "nM"}, {"measurement": "GI50", "setting": "[10]", "result": 210, "unit": "nM"}, {"measurement": "GI50", "setting": "NCI-H460", "result": 224, "unit": "nM"}, {"measurement": "GI50", "setting": "[11]", "result": 16.1, "unit": "nM"}, {"measurement": "GI50", "setting": "DBTRG-05MG", "result": 156, "unit": "nM"}, {"measurement": "GI50", "setting": "COR-L23", "result": 147, "unit": "nM"}, {"measurement": "GI50", "setting": "BJAB", "result": 3.1, "unit": "µM"}, {"measurement": "Activity", "setting": "U-2940", "result": "Active"}, {"measurement": "GI50", "setting": "HT-1080", "result": 53.5, "unit": "nM"}, {"measurement": "GI50", "setting": "SK-LMS-1", "result": 113, "unit": "nM"}, {"measurement": "GI50", "setting": "OE19", "result": 98, "unit": "nM"}, {"measurement": "GI50", "setting": "U-87 MG", "result": 67.6, "unit": "nM"}, {"measurement": "GI50", "setting": "CAPAN-1", "result": 370, "unit": "nM"}, {"measurement": "GI50", "setting": "HeLa", "result": 230, "unit": "nM"}]}]}
